For assay [1], the target named is Metabotropic glutamate receptor 1 (Rattus norvegicus) (UniProt P23385). Kind of assay: Antagonist activity at mGlu1 receptor assessed as inhibition of DHPG-induced depolarization of neonatal rat motoneurons at 10 uM. Format: functional.
Another assay addresses Glutamate receptor 2 (Homo sapiens, UniProt P42262). The assay can be described thus: Antagonist activity at human recombinant GLUA2-AMPA receptor expressed in HEK293 cells assessed as inhibition of glutamate-stimulated calcium influx by FLIPR assay. It is filed as functional, cell-based.
Assay [2] concerns the target T1, Glutamate NMDA receptor (Rattus norvegicus) (UniProt P35439+Q00959+Q00960+Q00961+Q62645+Q8VHN2+Q9R1M7). The assay can be described thus: Antagonist activity at NMDA receptor assessed as inhibition of NMDA-induced depolarization of neonatal rat spinal cord motoneurons at 10 uM. It is filed as functional.
Assay [3] in a line: Activity at native AMPA receptor assessed as antagonism of (S)-5-fluoriwillardiine-induced depolarization of neonatal rat spinal cord motorneurones. It is filed as functional.
Assay [4] in a line: Antagonist activity at human recombinant GLUK6/GLUK2 expressed in HEK293 cells assessed as inhibition of glutamate-stimulated calcium influx by FLIPR assay. It is filed as functional, cell-based.
The nature of assay [5]: Antagonist activity at human recombinant GLUK6/GLUK2 expressed in HEK293 cells assessed as inhibition of glutamate-stimulated calcium influx at 100 uM by FLIPR assay. It is filed as functional.
Assay [6] can be described thus: Antagonist activity at native AMPA receptor assessed as fDR-VRP reduction of neonatal rat spinal cord motorneurones. Format: functional. In outline: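 Neonatal (1-5-day-old, non-anaesthetized) rat hemisected spinal cord. Concentration-response curves for antagonist (5 min applications) on the fast component of the dorsal root-evoked ventral root potential, with 2 mM MgSO4 and 50 µM (R)-AP5 (30 min preincubation) to block NMDA receptors; mean ± SEM, n = 3.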

Assay [7] deals with Glutamate receptor ionotropic, kainate 1 (Homo sapiens) (UniProt P39086). Kind of assay: Antagonist activity at human recombinant GLUK5/GLUK2 expressed in HEK293 cells assessed as inhibition of glutamate-stimulated calcium influx by FLIPR assay. It is filed as functional, cell-based.
Glutamate receptor ionotropic, kainate 1 (Homo sapiens), sequence (P39086 whole entry): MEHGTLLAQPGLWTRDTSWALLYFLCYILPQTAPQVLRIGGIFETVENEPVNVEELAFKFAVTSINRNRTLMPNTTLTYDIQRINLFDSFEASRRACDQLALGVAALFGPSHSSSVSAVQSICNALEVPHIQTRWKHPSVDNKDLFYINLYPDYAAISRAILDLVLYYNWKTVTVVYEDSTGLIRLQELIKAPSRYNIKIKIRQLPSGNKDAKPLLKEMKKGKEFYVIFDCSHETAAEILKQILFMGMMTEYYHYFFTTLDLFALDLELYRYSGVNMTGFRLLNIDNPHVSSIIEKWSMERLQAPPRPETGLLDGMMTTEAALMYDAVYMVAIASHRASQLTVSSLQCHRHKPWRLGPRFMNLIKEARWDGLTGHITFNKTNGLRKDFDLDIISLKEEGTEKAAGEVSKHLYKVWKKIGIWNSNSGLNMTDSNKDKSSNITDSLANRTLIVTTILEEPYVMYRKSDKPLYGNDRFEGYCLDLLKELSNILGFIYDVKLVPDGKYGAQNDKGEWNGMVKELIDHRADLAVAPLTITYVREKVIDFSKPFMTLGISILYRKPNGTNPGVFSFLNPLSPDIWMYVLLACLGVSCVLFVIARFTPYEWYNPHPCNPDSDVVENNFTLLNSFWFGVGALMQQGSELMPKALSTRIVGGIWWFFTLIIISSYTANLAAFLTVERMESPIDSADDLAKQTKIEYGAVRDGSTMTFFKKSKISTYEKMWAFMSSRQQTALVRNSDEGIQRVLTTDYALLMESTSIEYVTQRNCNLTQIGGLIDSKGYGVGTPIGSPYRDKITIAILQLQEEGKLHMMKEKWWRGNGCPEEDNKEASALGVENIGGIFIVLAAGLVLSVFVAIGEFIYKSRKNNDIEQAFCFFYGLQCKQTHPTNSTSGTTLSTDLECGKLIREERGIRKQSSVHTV
The target of assay [8] is Glutamate receptor ionotropic, kainate 1 (Rattus norvegicus, UniProt P22756). Kind of assay: Activity at native GLUK5 kainate receptor assessed as antagonism of kainite-induced depolarization of neonatal non-anaesthetised rat dorsal root fibres.
Glutamate receptor ionotropic, kainate 1, sequence (P22756 whole entry): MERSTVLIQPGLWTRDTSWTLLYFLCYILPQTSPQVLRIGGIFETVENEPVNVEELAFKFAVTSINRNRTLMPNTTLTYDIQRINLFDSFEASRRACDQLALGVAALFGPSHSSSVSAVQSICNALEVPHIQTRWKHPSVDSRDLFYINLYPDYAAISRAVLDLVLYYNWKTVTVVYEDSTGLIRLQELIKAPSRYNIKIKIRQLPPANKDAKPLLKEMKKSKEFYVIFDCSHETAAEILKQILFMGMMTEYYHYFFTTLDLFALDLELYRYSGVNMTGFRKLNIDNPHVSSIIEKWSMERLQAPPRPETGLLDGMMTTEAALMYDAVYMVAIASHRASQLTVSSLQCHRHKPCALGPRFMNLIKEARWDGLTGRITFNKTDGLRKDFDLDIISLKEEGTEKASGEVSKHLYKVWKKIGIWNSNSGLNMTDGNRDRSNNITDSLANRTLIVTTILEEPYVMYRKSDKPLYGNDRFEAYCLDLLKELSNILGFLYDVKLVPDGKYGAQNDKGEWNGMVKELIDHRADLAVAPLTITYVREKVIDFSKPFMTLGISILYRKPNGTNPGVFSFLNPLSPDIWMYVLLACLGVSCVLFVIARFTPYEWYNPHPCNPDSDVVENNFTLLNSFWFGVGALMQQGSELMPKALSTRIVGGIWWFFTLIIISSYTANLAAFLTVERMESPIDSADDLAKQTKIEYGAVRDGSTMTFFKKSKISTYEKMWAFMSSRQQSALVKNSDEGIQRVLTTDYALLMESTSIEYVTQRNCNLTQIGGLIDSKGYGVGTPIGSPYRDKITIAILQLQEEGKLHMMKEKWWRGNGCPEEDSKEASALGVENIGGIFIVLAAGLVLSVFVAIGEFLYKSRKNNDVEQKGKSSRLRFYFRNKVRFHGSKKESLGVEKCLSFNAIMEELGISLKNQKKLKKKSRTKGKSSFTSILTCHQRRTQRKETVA
For assay [9], the target named is Metabotropic glutamate receptor 5 (Rattus norvegicus) (UniProt P31424). The assay can be described thus: Antagonist activity at mGlu5 receptor assessed as inhibition of DHPG-induced depolarization of neonatal rat spinal cord motoneurons at 10 uM. Format: functional.
Metabotropic glutamate receptor 5 (Rattus norvegicus), sequence (P31424 21-1203 limits assumed): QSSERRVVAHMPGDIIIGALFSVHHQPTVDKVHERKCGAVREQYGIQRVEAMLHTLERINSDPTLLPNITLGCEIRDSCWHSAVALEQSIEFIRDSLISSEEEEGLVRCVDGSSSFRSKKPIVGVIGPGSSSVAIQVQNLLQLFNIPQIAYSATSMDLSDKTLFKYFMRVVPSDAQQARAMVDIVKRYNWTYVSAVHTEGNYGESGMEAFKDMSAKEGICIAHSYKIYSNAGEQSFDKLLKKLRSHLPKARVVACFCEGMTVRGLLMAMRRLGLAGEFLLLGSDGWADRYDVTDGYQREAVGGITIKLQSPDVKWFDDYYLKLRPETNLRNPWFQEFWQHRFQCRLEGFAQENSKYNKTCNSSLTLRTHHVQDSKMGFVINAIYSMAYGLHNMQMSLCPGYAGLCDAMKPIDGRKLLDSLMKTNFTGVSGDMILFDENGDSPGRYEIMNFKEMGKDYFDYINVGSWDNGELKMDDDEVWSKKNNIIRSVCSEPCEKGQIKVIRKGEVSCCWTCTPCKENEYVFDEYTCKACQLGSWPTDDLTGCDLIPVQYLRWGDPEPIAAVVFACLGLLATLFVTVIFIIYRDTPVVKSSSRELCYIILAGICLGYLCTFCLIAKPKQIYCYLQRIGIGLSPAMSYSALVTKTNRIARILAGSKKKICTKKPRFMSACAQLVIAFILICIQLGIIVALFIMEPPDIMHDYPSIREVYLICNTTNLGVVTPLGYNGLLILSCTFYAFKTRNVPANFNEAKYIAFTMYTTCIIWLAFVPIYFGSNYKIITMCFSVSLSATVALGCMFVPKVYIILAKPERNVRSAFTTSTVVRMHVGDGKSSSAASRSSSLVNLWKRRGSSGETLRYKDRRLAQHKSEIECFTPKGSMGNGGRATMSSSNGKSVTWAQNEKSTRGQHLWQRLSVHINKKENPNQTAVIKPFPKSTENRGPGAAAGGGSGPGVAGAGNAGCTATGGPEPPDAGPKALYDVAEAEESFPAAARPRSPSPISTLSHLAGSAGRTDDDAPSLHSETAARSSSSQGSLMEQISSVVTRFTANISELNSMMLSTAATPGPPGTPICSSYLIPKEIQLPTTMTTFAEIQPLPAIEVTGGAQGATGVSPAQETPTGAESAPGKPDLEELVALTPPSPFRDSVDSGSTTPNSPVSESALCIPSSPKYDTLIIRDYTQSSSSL
Assay [10] deals with Glutamate receptor ionotropic, kainate 1 (Homo sapiens) (UniProt P39086). Kind of assay: Antagonist activity at human recombinant GLUK5 receptor expressed in HEK293 cells assessed as inhibition of glutamate-stimulated calcium influx by FLIPR assay. Format: functional, cell-based. In outline:
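Human GLUK5(Q) cells (Bmax of [3H]kainate binding 1.7 pmol/mg) loaded with calcium dye and read on FLIPR. Kb derived from IC50 by Cheng-Prusoff. Mean ± SEM, n = 3.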

The target of assay [11] is Glutamate receptor ionotropic, kainate 2 (Homo sapiens, UniProt Q13002). Kind of assay: Antagonist activity at human recombinant GLUK6 expressed in HEK293 cells assessed as inhibition of glutamate-stimulated calcium influx by FLIPR assay. It is filed as functional, cell-based.
Glutamate receptor ionotropic, kainate 2, sequence (Q13002 whole entry): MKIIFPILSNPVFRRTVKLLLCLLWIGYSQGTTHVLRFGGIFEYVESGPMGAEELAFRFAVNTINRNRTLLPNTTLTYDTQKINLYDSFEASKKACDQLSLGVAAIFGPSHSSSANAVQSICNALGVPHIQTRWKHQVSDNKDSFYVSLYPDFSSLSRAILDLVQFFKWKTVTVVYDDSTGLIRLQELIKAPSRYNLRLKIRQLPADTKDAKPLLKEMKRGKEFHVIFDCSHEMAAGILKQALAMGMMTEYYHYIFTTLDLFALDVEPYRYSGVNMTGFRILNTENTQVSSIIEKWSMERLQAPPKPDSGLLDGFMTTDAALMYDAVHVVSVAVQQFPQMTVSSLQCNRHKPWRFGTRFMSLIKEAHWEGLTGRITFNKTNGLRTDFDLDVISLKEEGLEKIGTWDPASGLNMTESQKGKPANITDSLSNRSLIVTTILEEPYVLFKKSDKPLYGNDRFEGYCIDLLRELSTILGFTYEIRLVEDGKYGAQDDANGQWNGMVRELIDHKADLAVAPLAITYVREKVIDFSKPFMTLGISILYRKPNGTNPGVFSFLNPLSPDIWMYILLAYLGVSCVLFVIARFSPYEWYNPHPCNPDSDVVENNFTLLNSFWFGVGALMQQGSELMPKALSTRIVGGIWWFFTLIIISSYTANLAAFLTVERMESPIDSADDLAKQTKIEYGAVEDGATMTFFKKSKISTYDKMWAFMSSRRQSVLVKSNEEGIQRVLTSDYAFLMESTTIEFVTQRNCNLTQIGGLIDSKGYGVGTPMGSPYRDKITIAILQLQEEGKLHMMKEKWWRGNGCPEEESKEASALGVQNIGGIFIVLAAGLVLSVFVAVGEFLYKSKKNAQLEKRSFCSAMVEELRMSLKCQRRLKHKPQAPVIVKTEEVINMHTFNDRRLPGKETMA
Assay [12] in a line: Antagonist activity at human recombinant GLUK5/GLUK6 expressed in HEK293 cells assessed as inhibition of glutamate-stimulated calcium influx by FLIPR assay. Format: functional, cell-based.
The target of assay [13] is Metabotropic glutamate receptor 1 (Rattus norvegicus) (UniProt P23385). The assay can be described thus: Antagonist activity at mGlu1 receptor assessed as inhibition of DHPG-induced depolarization of neonatal rat spinal cord motoneurons at 1 uM. It is filed as functional.
The target of assay [14] is Metabotropic glutamate receptor 5 (Rattus norvegicus) (UniProt P31424). The assay can be described thus: Antagonist activity at mGlu5 receptor assessed as inhibition of DHPG-induced depolarization of neonatal rat spinal cord motoneurons at 1 uM. It is filed as functional.
Assay [15] addresses T1, Glutamate NMDA receptor (Rattus norvegicus). The assay can be described thus: Antagonist activity at NMDA receptor assessed as inhibition of NMDA-induced depolarization of neonatal rat spinal cord motoneurons at 1 uM. It is filed as functional.

Structures are written as SMILES. The source made the active and inactive calls. The rule behind the calls is not given here.

Glutamate receptor 2, sequence (P42262 whole entry): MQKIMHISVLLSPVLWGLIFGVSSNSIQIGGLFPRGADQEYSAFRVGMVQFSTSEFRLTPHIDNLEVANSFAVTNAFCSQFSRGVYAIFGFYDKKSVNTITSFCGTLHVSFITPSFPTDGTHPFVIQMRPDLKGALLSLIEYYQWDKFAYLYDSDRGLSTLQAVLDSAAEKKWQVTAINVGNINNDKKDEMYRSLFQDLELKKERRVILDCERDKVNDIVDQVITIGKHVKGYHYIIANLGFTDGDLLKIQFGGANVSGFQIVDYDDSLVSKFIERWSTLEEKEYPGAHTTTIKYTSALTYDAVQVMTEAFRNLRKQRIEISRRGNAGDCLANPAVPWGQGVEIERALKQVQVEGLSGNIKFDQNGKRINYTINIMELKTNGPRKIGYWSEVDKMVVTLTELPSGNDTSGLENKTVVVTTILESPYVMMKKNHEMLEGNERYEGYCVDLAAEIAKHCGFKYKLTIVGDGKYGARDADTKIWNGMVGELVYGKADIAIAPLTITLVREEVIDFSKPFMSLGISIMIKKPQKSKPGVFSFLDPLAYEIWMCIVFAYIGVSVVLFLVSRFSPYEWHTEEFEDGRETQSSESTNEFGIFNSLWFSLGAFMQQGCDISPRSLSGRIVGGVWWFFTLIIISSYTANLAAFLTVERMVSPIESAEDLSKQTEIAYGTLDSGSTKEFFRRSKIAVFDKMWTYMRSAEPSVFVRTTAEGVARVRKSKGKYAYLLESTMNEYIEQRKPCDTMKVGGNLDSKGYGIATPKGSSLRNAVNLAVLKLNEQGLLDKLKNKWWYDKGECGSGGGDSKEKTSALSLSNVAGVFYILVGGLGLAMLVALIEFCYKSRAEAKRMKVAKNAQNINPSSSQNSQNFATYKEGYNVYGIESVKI

For the molecule `Cc1cn(C[C@H](N)C(=O)O)c(=O)n(Cc2ccsc2C(=O)O)c1=O`, the outcome in assay [1], in assay [2] and in assay [9] was inactive. Besides, the IC50 was more than 100 µM on Glutamate receptor 2, more than 100 µM in assay [4], 16.2 µM in assay [6] and more than 100 µM in [11]. Also, the Kd in assay [3] amounted to 83.4 µM; in [8], 18 nM. Further, the inhibition at 100 µM in assay [5] turned out to be 27%. In addition, the Kb was determined as 8 nM in assay [7] and 10 nM in assay [10].
As to `N[C@@H](Cn1cc(Br)c(=O)n(Cc2ccsc2C(=O)O)c1=O)C(=O)O`, in assay [6], the IC50 came out at 42.9 µM. Besides, the Kd in assay [8] is 25 nM.
Turning to `N#Cc1cc2c(cc1[N+](=O)[O-])=NC(=O)C(=O)N=2`, in assay [8], the Kd turned out to be 1380 nM.
For `N[C@@H](Cn1ccc(=O)n(Cc2ccccc2C(=O)O)c1=O)C(=O)O`, the IC50 on Glutamate receptor 2 is more than 300 µM; in assay [4] it was more than 300 µM; in [6], 106 µM; in assay [11] it was more than 300 µM. For the same molecule, the Kb in assay [12] came to 800 nM; in [7] it was 1000 nM; in assay [10] it was 600 nM.
For `N[C@@H](Cn1cc(I)c(=O)n(Cc2ccccc2C(=O)O)c1=O)C(=O)O`, the IC50 in [6] was 74.1 µM.
In the case of `Cc1cn(C[C@H](N)C(=O)O)c(=O)n(Cc2ccccc2C(=O)O)c1=O`, the concentration for half-maximal inhibition (IC50) in [6] was determined as 51.2 µM. Further, the dissociation constant (Kd) in assay [8] was 23 nM.
For the molecule `Cc1cn(C[C@H](N)C(=O)O)c(=O)n(Cc2c(C(=O)O)sc(Br)c2Br)c1=O`, the half-maximal inhibitory concentration (IC50) in assay [6] came to 2.8 µM. In assay [8], the equilibrium dissociation constant (Kd) is 10 nM.
On to `N[C@@H](Cn1cc(F)c(=O)n(Cc2ccccc2C(=O)O)c1=O)C(=O)O`, for which the IC50 in [6] is 18.5 µM. The Kd in assay [8] was 358 nM.
On the same counts, the results for `N[C@@H](Cn1cc(C(F)(F)F)c(=O)n(Cc2ccsc2C(=O)O)c1=O)C(=O)O` are 55.3 µM and 55 nM.
On the same counts, the results for `Cc1cn(C[C@H](N)C(=O)O)c(=O)n(Cc2ccoc2C(=O)O)c1=O` are 25.1 µM and 80 nM.
For `N[C@@H](Cn1ccc(=O)n(Cc2ccoc2C(=O)O)c1=O)C(=O)O` the same measures were 11.7 µM and 1880 nM.
As to `Cc1cn(C[C@H](N)C(=O)O)c(=O)n(Cc2cc(-c3ccccc3)sc2C(=O)O)c1=O`, the outcome in [13], in [14] and in [15] was inactive. For the same molecule, the IC50 was more than 100 µM at Glutamate receptor 2, more than 100 µM in assay [4], 16.6 µM in [6] and more than 100 µM in assay [11]. The Kd came out at 108 µM in assay [3] and 12 nM in assay [8]. The results for the antagonist equilibrium constant (Kb) in [7] and in assay [10] were 5 nM and 7 nM, respectively.
Consider `N[C@@H](Cn1ccc(=O)n(Cc2ccsc2C(=O)O)c1=O)C(=O)O`, for which the IC50 at Glutamate receptor 2 is more than 100 µM; in assay [4] it was more than 100 µM; in assay [6], 31.2 µM; in assay [11], more than 100 µM. For the same molecule, the Kd came out at 71.4 µM in assay [3] and 105 nM in assay [8]. Also, the values for the Kb in assay [12], in assay [7] and in assay [10] were 120 nM, 180 nM and 120 nM, respectively.
As for `N[C@@H](Cn1cc(Br)c(=O)n(Cc2ccccc2C(=O)O)c1=O)C(=O)O`, the IC50 in [6] was 63.9 µM. Also, the dissociation constant (Kd) in assay [8] is 102 nM.
As to `NS(=O)(=O)c1cccc2c1c([N+](=O)[O-])cc1nc(O)c(O)nc12` [NBQX], the IC50 in [4] was found to be 135 µM; in assay [12] it was 28 µM.

The values above are taken from ChEMBL document CHEMBL1142988 (J Med Chem, 2007).
